Test results reported in ChEMBL document CHEMBL3272238, “Synthesis and biological evaluation of fragmented derivatives of tetrahydroisoquinolines. 3. Trimetoquinol studies” (J Med Chem, 1976).
The source made the active and inactive calls.

What was measured:
[1] = species: Cavia porcellus; test: Chronotropic activity in guinea pig atrium assessed as increase in atrial rate by force displacement transducer analysis; type: functional, tissue-based; conditions: Cardiac atrium
Summary of the method: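 Isolated right atrium given cumulative test doses, with rate recorded over 3 min per dose at 1- and 3-min readings. Chronotropic responses were expressed relative to the maximum from 10⁻⁵ M isoproterenol added at the end of each run. ED₅₀ (half-maximal) was taken from individual plots.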

[2] = species: Cavia porcellus; test: Agonist activity at beta-adrenoceptor in guinea pig trachea assessed as […] of carbachol-induced contraction by force-displacement transducer analysis; type: tissue-based
Summary of the method: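 Tissue strips held at 1 g tension in Krebs bicarbonate-glucose solution at 37°, equilibrated 1-1.5 h, then drug-induced tension changes recorded isometrically. Cumulative log-concentration curves were built, and the ED₅₀ (concentration giving half-maximal response) was read from each curve.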

[3] = species: Rattus norvegicus; test: Induction of lipolysis in Sprague-Dawley rat fat cells assessed as increase in glycerol level at 10^-8 to 10^-4 M; type: functional
Summary of the method: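 Fat cells from epididymal tissue of nonfasted male rats (200–250 g) were isolated by collagenase digestion in Krebs bicarbonate with 3% BSA. Drug (1×10⁻⁸–3×10⁻⁴ M) was incubated 1 h at 37° in air, stopped with equal-volume 10% TCA, and glycerol assayed. Release was normalized to 10⁻⁶ M isoproterenol maximum; mean of N=3 ± SEM.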

Measured: Activity

COc1cc(CC(NC(C)C)c2ccc(O)c(O)c2)cc(OC)c1OC (stereo not given)
active: [1] | [2] | [3]

COc1cc(CC(N)c2ccc(O)c(O)c2)cc(OC)c1OC (stereo not given)
active: [1] | [2] | [3]

CNC(Cc1cc(OC)c(OC)c(OC)c1)c1ccc(O)c(O)c1 (stereo not given)
active: [1] | [2] | [3]

COc1cc(C[C@@H]2NCCc3cc(O)c(O)cc32)cc(OC)c1OC (racemic)
active: [1] | [2] | [3]

CCNC(Cc1cc(OC)c(OC)c(OC)c1)c1ccc(O)c(O)c1 (stereo not given)
active: [1] | [2] | [3]
